Data published in PMC9124159 (Molecular Diversity, 2022).
Converted amounts (≈) assume the structure as drawn. “And” between values parts separate entries of the source, which are not always exact repeats. Equal entries are not always repeated. “Also recorded” adds a separate entry of the source. Where two headings read alike, the source gives them in different places.

Columns and labels:
[1] = system: GFP reporter strain of Mtb (Mtb pMSp12: GFP); format: cell-based, Mycobacterium tuberculosis
[2] = MTT cytotoxicity assay, BJ-5ta cells; format: cell-based, Human; settings: human, BJ-5ta cells (hTERT immortalized human skin fibroblasts)
Procedure, shortened: (§1)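 BJ-5ta fibroblasts seeded at 1.8 × 10⁴ cells/well, 24 h at 37 °C, 5% CO2. Then exposed 48 h to test compound at 1, 5 or 10 µM in 0.15% DMSO, 3 technical repeats. Dead-cell control was 0.2% Triton X-100 for 15 min. After PBS rinses, MTT 0.5 mg/ml final for 4 h, formazan dissolved in DMSO. A560 minus A630, DMSO-blank-corrected, % of untreated cells; mean ± SD.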

[3] = system: BJ-5ta (hTERT immortalized Human skin fibroblasts); experiment: MTT cytotoxicity assay, BJ-5ta cells; format: cell-based; settings: BJ-5ta, 48 h, MTT
Procedure, shortened: as §1

Vero cell line = experiment: MTT cytotoxicity assay, Vero cells; format: cell-based; settings: 48 h
Procedure, shortened: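 Vero cells plated at 3.0 × 10³ cells/well, 24 h at 37 °C, 5% CO2. Then 48 h exposure to test compound at 1, 5 or 10 µM in 0.15% DMSO, triplicate technical repeats. Positive control was 0.2% Triton X-100 for 15 min. Cells PBS-rinsed, MTT 0.5 mg/ml final for 4 h, formazan dissolved in DMSO. Absorbance 560 nm against 630 nm background; survival vs untreated cells; SD, n = 3.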

H37Rv strain of Mtb = H37Rv strain of Mtb in vitro; cited from earlier work

Molecule	MIC90 [1]	further results
c1ccc(Nc2ncnc3[nH]ccc23)cc1 [Compound 1, N-phenyl-7H-pyrrolo[2,3-d]pyrimidin-4-amine]	62.5 µM (≈ 13.1 µg/mL)	
Fc1cccc(Nc2ncnc3[nH]ccc23)c1 [Compound 3, N-(3-fluorophenyl)-7H-pyrrolo[2,3-d]pyrimidin-4-amine]	> 125 µM	
Brc1ccc(Nc2ncnc3[nH]ccc23)cc1 [Compound 10, N-(4-bromophenyl)-7H-pyrrolo[2,3-d]pyrimidin-4-amine]	3.9 µM and 3.90 µM	
c1ccc(Oc2ccc(Nc3ncnc4[nH]ccc34)cc2)cc1 [Compound 11, N-(4-phenoxyphenyl)-7H-pyrrolo[2,3-d]pyrimidin-4-amine]	0.488 µM (≈ 0.148 µg/mL)	MIC90 ([1]; […], no unit printed in the conclusion): 0.488; viability at 48 h, 1 µM [2]: 115%; Cytotoxicity (in words) [3]: weakly cytotoxic; also recorded: weak cytotoxicity; Cytotoxicity (in words) (Vero cell line): no potential cytotoxicity risk; Cytotoxicity (in words) (Vero cell line; listed as N-(4-phenoxy phenyl)-7H-pyrrolo[2,3-d]pyrimidin-4-amine): non-cytotoxic; Cell viability reduction (Vero cell line; highest concentration tested (1, 5, 10 µM tested)): no cell viability reduction observed
c1nc(Nc2ccc(N3CCOCC3)cc2)c2cc[nH]c2n1 [Compound 15, N-(4-morpholinophenyl)-7H-pyrrolo[2,3-d]pyrimidin-4-amine]	3.906 µM and 3.90 µM	
c1ccc(CCCNc2ncnc3[nH]ccc23)cc1 [Compound 22, N-(3-phenylpropyl)-7H-pyrrolo[2,3-d]pyrimidin-4-amine]	14.45 µM (≈ 3.65 µg/mL)	
c1ccc(CCCCNc2ncnc3[nH]ccc23)cc1 [Compound 23, N-(4-phenylbutyl)-7H-pyrrolo[2,3-d]pyrimidin-4-amine]	3.713 µM and 3.71 µM	
OCCNCCNc1ncnc2[nH]ccc12 [Compound 26, 2-((2-((7H-pyrrolo[2,3-d]pyrimidin-4-yl)amino)ethyl)amino)ethan-1-ol]	125 µM (≈ 27.7 µg/mL)	
CC(C)OCCCNc1ncnc2[nH]ccc12 [Compound 27, N-(3-isopropoxypropyl)-7H-pyrrolo[2,3-d]pyrimidin-4-amine]	125 µM (≈ 29.3 µg/mL)	
CO[C@H]1/C=C/O[C@@]2(C)Oc3c(C)c(O)c4c(O)c(c(/C=N/N5CCN(C)CC5)c(O)c4c3C2=O)NC(=O)/C(C)=C\C=C\[C@H](C)[C@H](O)[C@@H](C)[C@@H](O)[C@@H](C)[C@H](OC(C)=O)[C@@H]1C [RF, rifampicin]		MIC (H37Rv strain of Mtb): 0.09 µM (≈ 0.0741 µg/mL)
N-(2-methoxy-4-nitrophenyl)-7H-pyrrolo[2,3-d]pyrimidin-4-amine [Compound 14]	> 125 µM	
N-(3-(trifluoromethyl)phenyl)-7,7a-dihydro-1H-pyrrolo[2,3-d]pyrimidin-4-amine [Compound 4]	62.5 µM	
N-(3-morpholinopropyl)-7H-pyrrolo[2,3-d]pyrimidin-4-amine [Compound 28]	125 µM	
N-(3-nitrophenyl)-7H-pyrrolo[2,3-d]pyrimidin-4-amine [Compound 13]	62.5 µM	
